# The list is not random: actives were taken first. Their share in the collection is about 3.6%.
# VIM-2 inh – inhibitors of Pseudomonas aeruginosa VIM-2 metallo-beta-lactamase | 290,000 tested, 0.89% active | purified VIM-2, nitrocefin hydrolysis, epi-absorbance fluorescence | inhibition, % at 5.6 µM | AID 1527;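 active = inhibition above the mean of all tested compounds plus 3 SD, cutoff set per screening run, cut at about 7.5% in these data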;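 also: red hydrolysis product quenches plate fluorescence so inhibitors raise well fluorescence; 0% = enzyme with DMSO and 100% = DMSO without enzyme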
# pPAFAH FP inh – pPAFAH (human) enzyme inhibition | Q13093 | recombinant pPAFAH, FP-rhodamine probe fluorescence polarization | inhibition, % at 3.39 µM | 330,000 tested, 1.5% active | AID 463082;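 active = inhibition above the mean inhibition across the screen plus 3 SD, cut at about 25% in these data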;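 also: inhibitors block binding of the rhodamine activity-based probe so polarization drops; 0% = enzyme with DMSO and 100% = wells lacking pPAFAH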
# Target sequence (Q13093 whole entry, looked up): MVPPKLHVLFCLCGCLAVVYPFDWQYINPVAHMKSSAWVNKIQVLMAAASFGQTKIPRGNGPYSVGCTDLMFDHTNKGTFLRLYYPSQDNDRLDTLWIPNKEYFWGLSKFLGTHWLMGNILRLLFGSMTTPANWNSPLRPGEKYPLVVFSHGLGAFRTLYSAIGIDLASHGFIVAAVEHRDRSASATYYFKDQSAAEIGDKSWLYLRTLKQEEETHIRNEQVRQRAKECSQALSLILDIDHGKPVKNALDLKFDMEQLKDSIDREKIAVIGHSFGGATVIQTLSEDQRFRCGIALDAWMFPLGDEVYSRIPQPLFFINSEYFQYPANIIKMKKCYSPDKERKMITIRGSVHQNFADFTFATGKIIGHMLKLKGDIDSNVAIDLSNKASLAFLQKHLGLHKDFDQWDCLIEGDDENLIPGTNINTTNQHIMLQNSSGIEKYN
# IMP-1 inh-1 – blocks Pseudomonas aeruginosa IMP-1 metallo-beta-lactamase; inhibition, % at 5.6 µM; purified IMP-1, nitrocefin hydrolysis, epi-absorbance fluorescence; 290,000 tested, 0.45% active;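 active = inhibition above the mean plus 3 SD of all compounds in the same screening run, cut at about 4.5% in these data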;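 also: 0% = IMP-1 with DMSO and 100% = DMSO wells lacking enzyme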
#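 System: purified IMP-1 / Input: IMP-1 dispensed at 0.2 nM / Medium: 50 mM HEPES pH 7.1, 50 µM ZnSO4, 0.05% Brij 35 / Timing: 15 min enzyme–compound preincubation, then 25 min nitrocefin reaction, 25 °C / Technique: plate fluorescence quenching by hydrolysis product, ex 480/em 530 nm / Repeats: singlicate testing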
# PAFAH1B3 FP inh – blocks human PAF acetylhydrolase 1B catalytic subunit 3; 340,000 tested, 0.28% active; AID 492972; inhibition, % at 3.39 µM; recombinant PAFAH1B3, FP-rhodamine probe, fluorescence polarization;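 active = inhibition above the screen-wide average of all tested compounds plus 3 SD, cut at about 25% in these data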;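 also: 0% = enzyme with DMSO only and 100% = wells lacking PAFAH1B3 protein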
# PAFAH1B2 FP inh – PAFAH1B2 (human) inhibition | P68402 | recombinant PAFAH1B2, FP-rhodamine activity probe, fluorescence polarization | inhibition, % at 3.39 µM | 340,000 tested, 1.2% active | AID 492953;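 active = inhibition above the mean of all tested compounds plus 3 SD, cut at about 24% in these data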;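 also: 0% = enzyme with DMSO and 100% = wells lacking PAFAH1B2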
# PAFAH2 inh – PAFAH2 (human) inhibition. inhibition, % at 3.39 µM. 340,000 tested, 0.99% active. recombinant PAFAH2, FP-rhodamine activity probe, fluorescence polarization. AID 492956. Q99487;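 active = inhibition above the mean over all tested compounds plus 3 SD, cut at about 30% in these data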;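 also: inhibitors block probe labeling of enzyme so polarization drops; 0% = enzyme with DMSO and 100% = wells lacking PAFAH2 protein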
# IMP-1 inh-2 – blocks IMP-1 metallo-beta-lactamase in VIM-2 selectivity screen; shares compounds with VIM-2 inh; purified IMP-1, nitrocefin hydrolysis, epi-absorbance fluorescence; inhibition, % at 5.6 µM; 1,300 tested, under 10 active; AID 1856; call rule not given here;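 also: 0% = enzyme with vehicle and 100% = vehicle without enzyme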
# VIM-2 FRET ctr – inhibits VIM-2 in FRET assay to exclude epi-absorbance artifacts. purified VIM-2, CCF2 FRET substrate hydrolysis. inhibition, % at 5.6 µM. AID 1857. shares compounds with VIM-2 inh. 1,300 tested, 23% active;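 active = inhibition above the mean of all tested compounds plus 3 SD, cut at about 19% in these data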;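 also: 0% = VIM-2 plus DMSO and 100% = no enzyme wells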
# TEM-1 counter – TEM-1 inhibition, counter-screen for VIM-2 inhibitors | Purified TEM-1, nitrocefin hydrolysis, epi-absorbance fluorescence | shares compounds with VIM-2 inh | inhibition, % at 5.6 µM | 1,300 tested, 3% active | AID 1866;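 active = inhibition above that campaign's mean inhibition plus 3 SD, cut at about 0.46% in these data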;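 also: 0% = TEM-1 with DMSO and 100% = TEM-1 with 100 µM potassium clavulanate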
# VIM-2 inh conf – confirmation of P. aeruginosa VIM-2 metallo-beta-lactamase inhibitors; shares compounds with VIM-2 inh; purified VIM-2, nitrocefin hydrolysis, epi-absorbance; inhibition, % at 5.6 µM; 1,300 tested, 96% active; AID 2187;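 active = inhibition of the VIM-2 beta-lactamase enzyme above about 11% from the earlier first-round screen, limit read from the data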;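 also: 0% = VIM-2 with DMSO and 100% = buffer wells without enzyme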
# * marks the source's active call; other numbers are inactive results; · = no result shown.
SMILES,VIM-2 inh,pPAFAH FP inh,IMP-1 inh-1,PAFAH1B3 FP inh,PAFAH1B2 FP inh,PAFAH2 inh,IMP-1 inh-2,VIM-2 FRET ctr,TEM-1 counter,VIM-2 inh conf
N#CC1=C(N)OC2=C(CC/C2=C\c2ccccc2Cl)C1c1ccccc1Cl (configuration not stated),-0.7,18.6,-0.8,-10.8,-2.5,-6.4,·,·,·,·
Cc1ccc2c(c1)c1nc3ccccc3nc1n2C,13.7*,-6.5,1.3,2.4,-1.9,-1.4,-1.2,0.8,-3.8,16.3*
O=C1c2ccccc2C(=O)N1OCCCN1C(=O)c2ccccc2S1(=O)=O,·,·,·,2.1,3.0,3.5,·,·,·,·
O=C(CSc1nnc(NC(=O)c2cccc(F)c2)s1)NCC1CCCO1 (configuration not stated),16.6*,-0.6,-0.5,1.2,1.5,0.5,-2.5,25.8*,-4.7,14.8*
S=c1[nH]nc(C2CC2)n1Cc1ccco1,25.4*,1.9,1.9,-2.2,-3.2,-3.5,-3.5,56.0*,-7.2,35.6*
COc1ccc2ccccc2c1C(O)c1nccn1C (configuration not stated),12.6*,7.0,0.5,39.0*,32.1*,44.5*,-0.4,-1.6,-1.3,11.2*
Fc1ccccc1-c1n[nH]c(=S)n1CC1CCCO1 (configuration not stated),35.2*,4.9,-2.5,3.2,1.0,-2.0,-3.5,60.6*,-5.8,44.3*
O=C(Nc1cccc(S(=O)(=O)N2CCOCC2)c1)c1ccc2ccccc2n1,-3.3,-1.7,-3.9,-4.5,-2.6,2.2,·,·,·,·
Cc1ccc(NC(=O)CSc2n[nH]c(-c3cccnc3)n2)cc1Cl,-2.5,-3.1,-2.9,5.7,3.4,-10.9,·,·,·,·
CCOC(=O)Nc1ccc2c(CNC(C)c3ccccc3OC)cc(=O)oc2c1 (configuration not stated),0.2,9.3,-1.0,4.8,1.7,-4.4,·,·,·,·
Cn1c2ccccc2c2nnc(SCC(=O)Nc3cccc(O)c3)nc21,20.4*,7.7,-2.4,2.1,3.5,5.7,-2.3,3.5,-8.3,27.4*
CCc1cc(=O)oc2c(C)c(OCC(=O)NCCCn3ccnc3)ccc12,23.1*,6.8,-0.1,0.6,1.1,-2.0,-2.7,-1.4,-7.4,34.0*
COc1ccc(NC(=O)/C(C#N)=C/c2cc(C)n(-c3ccc(N4CCOCC4)c([N+](=O)[O-])c3)c2C)cc1,-0.9,4.1,-2.5,3.3,3.1,0.0,·,·,·,·
Cc1ccc(C(=O)N2CCCC(CCC(=O)N3CCN(c4ccccn4)CC3)C2)cn1 (configuration not stated),-1.1,6.8,-2.0,15.4,7.7,4.4,·,·,·,·
Cc1ccc(-c2n[nH]c(=S)n2Cc2ccccc2)cc1,12.4*,3.5,-0.1,-0.9,9.7,6.8,-3.4,29.2*,-9.9,16.1*
Cc1ccc(-c2csc3n[nH]c(=S)n23)cc1,46.5*,1.3,0.4,0.7,-0.5,3.3,-1.5,69.6*,-3.1,56.7*
CN1CCN(c2cc(N3CCN(C(=O)c4ccco4)CC3)c3c4c(onc24)-c2ccccc2C3=O)CC1,16.8*,10.8,-0.1,8.8,9.1,4.8,-2.2,-12.3,-10.4,24.0*
Cc1nnc2c(N3CCN(CCO)CC3)nc3ccccc3n12,12.9*,7.7,-2.8,9.3,-2.3,-3.4,-4.6,-1.4,-4.4,14.3*
Cc1ccc(NC(=O)COC(=O)c2nn(-c3ccc(Cl)cc3)cc2O)cc1,·,2.5,·,-1.1,-3.0,-7.5,·,·,·,·
CC(C)n1nc(C(=O)Nc2nc3ccc(S(C)(=O)=O)cc3s2)c2ccccc2c1=O,·,-3.8,·,3.0,-3.2,1.7,·,·,·,·
Cc1n[nH]c(C)c1N1C(=O)c2cccc3c(Br)ccc(c23)C1=O,29.0*,6.4,0.9,-1.6,2.9,4.1,-3.2,-3.9,-5.6,33.4*
O=c1[nH]c(SCc2n[nH]c(=S)n2-c2ccccc2)nc2sc3c(c12)CCC3,20.9*,3.6,-2.4,-1.4,1.3,0.0,-3.2,45.1*,-9.4,29.2*

# Assay outcomes from PubChem BioAssay.
